Assay results as given in ChEMBL document CHEMBL1955718, “Discovery of new orally effective analgesic and anti-inflammatory hybrid furoxanyl N-acylhydrazone derivatives” (Bioorg Med Chem, 2012).

Experiments:
[1] = Cytotoxicity against human HT-29 cells expressing NF-kappaB-hrGFP assessed as highest non-cytotoxic dose for 100% cell survival after 24 hrs by MTT assay; type: cell-based; settings: read-out: Activity
Procedure, shortened: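 HT-29 cells stably carrying pNF-κB-hrGFP, seeded at 0.5 × 10^6/mL in DMEM with 10% FBS, grown 24 h at 37 °C, 5% CO2. Compounds added in DMSO (<0.5% v/v final) at 12.5–400 µM for 24 h. Viability by MTT reduction (2 h), formazan dissolved in DMSO/glycine buffer, read at 560 nm.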

[2] = Cytotoxicity against mouse […] cells after 48 hrs by MTT assay; type: cell-based
Procedure, shortened: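 J774 macrophages in DMEM (4 mM L-glutamine, 10% heat-inactivated FBS) were seeded at 1 × 10^5 cells/well and grown for 48 h at 37 °C, 5% CO2. They were then exposed to compounds at 25–400 µM for 48 h. MTT (0.1 mg/mL final) was added for 3 h, formazan was dissolved in DMSO/glycine buffer pH 10.5, and absorbance was read at 560 nm to give an IC50.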

[3] = system: HT-29; assay: Pro-inflammatory activity in NFkappaB-GFP transfected human HT-29 cells at 25 to 400 uM after 24 hrs by propidium iodide staining-based flow cytometric analysis; type: ADME, cell-based; settings: ht-29, 24 h
Procedure, shortened: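 Reporter HT-29-NF-κB-hrGFP cells given compound alone, without TNF-α, for 18–24 h at 37 °C after the same 2 h pre-incubation. GFP-positive live (propidium iodide-excluding) cells counted by flow cytometry; IL-8 in supernatant measured by bead-based flow cytometry.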

[4] = system: Rattus norvegicus; assay: Antiinflammatory activity in albino rat assessed as inhibition of carrageenan-induced paw edema at 100 umol/kg, po administered 1 hr before carrageenan challenge measured after 3 hrs by plethysmometric analysis relative to control; type: functional
Procedure, shortened: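 Albino rats of both sexes (150–200 g) were dosed orally as a suspension in 1% Tween 80 in saline, with vehicle controls. After 1 h, 0.1 mL 1% carrageenan or saline was injected subplantar. Paw volume was read by glass plethysmometer at 3 h. Edema = carrageenan-paw minus saline-paw volume; % inhibition vs vehicle; Student t-test.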

[5] = system: Glycine max; assay: Inhibition of soybean lipoxygenase using arachidonic acid as substrate at 50 uM
Procedure, shortened: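 Soybean 15-lipoxygenase kit assay, arachidonic acid substrate, H2O2 as lipoxygenating agent in 0.1 M Tris-HCl pH 7.4. Single-point screen at 50 µM. IC50 found by varying concentration over 10–100 µM. Quercetin at 4 µM as positive control; duplicate means; Student t-test.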

[6] = target: T1, Prostaglandin G/H synthase 1 (Ovis aries) (UniProt P05979); assay: Inhibition of ovine COX-1 at 10 uM
T1 sequence (whole entry): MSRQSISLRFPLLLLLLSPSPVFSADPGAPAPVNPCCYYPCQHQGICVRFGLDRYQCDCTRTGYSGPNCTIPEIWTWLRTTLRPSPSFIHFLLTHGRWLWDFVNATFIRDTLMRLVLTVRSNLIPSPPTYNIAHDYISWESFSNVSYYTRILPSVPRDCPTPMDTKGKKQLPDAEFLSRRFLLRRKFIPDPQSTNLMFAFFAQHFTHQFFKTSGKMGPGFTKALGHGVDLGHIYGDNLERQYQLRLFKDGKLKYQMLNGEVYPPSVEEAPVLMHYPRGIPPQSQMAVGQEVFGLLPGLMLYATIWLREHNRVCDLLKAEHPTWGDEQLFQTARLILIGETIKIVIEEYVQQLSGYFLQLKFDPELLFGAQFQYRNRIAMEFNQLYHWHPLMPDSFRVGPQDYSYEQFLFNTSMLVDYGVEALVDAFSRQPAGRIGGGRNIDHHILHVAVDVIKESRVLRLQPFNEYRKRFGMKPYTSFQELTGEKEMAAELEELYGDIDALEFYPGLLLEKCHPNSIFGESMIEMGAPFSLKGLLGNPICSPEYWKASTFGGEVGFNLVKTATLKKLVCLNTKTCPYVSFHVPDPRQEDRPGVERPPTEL
Procedure, shortened: (§1)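 Isolated ovine COX-1 and human recombinant COX-2 tested by ELISA-based inhibitor screening kit with compound at 10 and 50 µM. Positive control indomethacin at 0.1 µM (COX-1) or 6 µM (COX-2). Mean of duplicates; Student t-test.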

[7] = target: T1, Prostaglandin G/H synthase 1 (Ovis aries); assay: Inhibition of ovine COX-1 at 50 uM; procedure, shortened: as §1
[8] = target: T2, Prostaglandin G/H synthase 2 (Homo sapiens) (UniProt P35354); assay: Inhibition of human recombinant COX-2 at 10 uM; procedure, shortened: as §1
T2 sequence (whole entry): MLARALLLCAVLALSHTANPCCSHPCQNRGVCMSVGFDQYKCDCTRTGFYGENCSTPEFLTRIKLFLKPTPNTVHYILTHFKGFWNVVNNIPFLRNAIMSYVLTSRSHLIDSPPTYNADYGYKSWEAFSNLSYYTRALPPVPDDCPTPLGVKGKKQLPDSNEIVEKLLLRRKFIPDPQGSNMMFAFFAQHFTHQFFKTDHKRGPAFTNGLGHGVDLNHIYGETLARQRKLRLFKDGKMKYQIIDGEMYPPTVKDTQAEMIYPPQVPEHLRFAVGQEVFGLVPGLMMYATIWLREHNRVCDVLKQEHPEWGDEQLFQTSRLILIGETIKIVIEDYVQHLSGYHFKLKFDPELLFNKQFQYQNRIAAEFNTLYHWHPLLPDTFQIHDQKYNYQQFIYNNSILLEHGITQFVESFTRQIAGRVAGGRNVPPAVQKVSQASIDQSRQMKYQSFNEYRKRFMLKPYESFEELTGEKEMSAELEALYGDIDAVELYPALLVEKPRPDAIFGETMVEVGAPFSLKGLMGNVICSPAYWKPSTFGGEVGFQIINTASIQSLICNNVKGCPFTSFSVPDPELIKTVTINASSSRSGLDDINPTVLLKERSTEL

[9] = target: T2, Prostaglandin G/H synthase 2 (Homo sapiens); assay: Inhibition of human recombinant COX-2 at 50 uM; procedure, shortened: as §1
[10] = system: Mus musculus; assay: Analgesic activity in albino mouse assessed as inhibition of acetic acid-induced abdominal constriction at 100 umol/kg, po administered 1 hr before acetic acid challenge measured after 30 mins relative to control; type: functional; settings: Abdomen
Procedure, shortened: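 Albino mice of both sexes (18–23 g) were dosed orally as a suspension in 5% arabic gum in saline, with vehicle controls. After 1 h they received 0.6% acetic acid ip (0.1 mL/10 g). Constrictions were counted for 20 min starting 10 min after injection. Data are % inhibition vs vehicle, mean ± SEM, Student t-test.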

[11] = Induction of NO release in 0.1 M Tris-HCl and 0.1 mM DTPA at pH 8.3 measured for 20 mins in presence of cysteine; type: physicochemical; settings: buffer, pH 8.3, 20 min
Procedure, shortened: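 Electrochemical NO detection with an ISO-NOP sensor. Compounds in DMSO added to 0.1 M Tris-HCl, 0.1 mM DTPA at pH 7.4 or 8.3. Cysteine (300 or 100 µM) added and NO recorded for 20 min at 25 or 37 °C; compound:Cys ratio 1:1 at 25 °C, with 3:1 and 37 °C runs also made.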

Compound | MNTC at 24 h [1] [µM] | IC50 [2] [µM] | Activity [3] | inhibition in vivo at 100 µmol/kg [4] [%] | inhibition [5] [%] | inhibition [6] [%] | inhibition [7] [%] | inhibition [8] [%] | inhibition [9] [%] | inhibition in vivo at 100 µmol/kg [10] [%] | Activity [11] [nM/min]
Cc1c(C(=O)N/N=C/c2ccc(N(C)C)cc2)no[n+]1[O-] | 100 | 129 | Non-toxic | 19 | 0 | 22.5 | 25.3 | 17.8 | 22 |  | 
O=C(N/N=C/c1c(-c2ccccc2)no[n+]1[O-])c1ccc2c(c1)OCO2 | 100 | 191 | Non-toxic | 0 | 0 | 27 | 28.5 | 13.1 | 11.9 | 42 | 0.39
Cc1[nH]cnc1C(=O)N/N=C/c1ccc2no[n+]([O-])c2c1 | 50 | 38 | Non-toxic | 31 | 0 | 25.9 | 22.3 | 19.6 | 6.4 | 46 | 0
